Source: ChEMBL document CHEMBL4376812 (J Med Chem, 2019)

Experiments:
Cytochrome P450 3A4 = Cytochrome P450 3A4 (Homo sapiens, UniProt P08684); experiment: Induction of CYP3A4 (unknown origin) by PXR-transactivation assay; assay type: ADME
Summary of the method: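 CYP3A4 induction measured by PXR transactivation, read out as EC50. The highest concentration tested was 40 μM.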

[1] = Half life in C57BL/6 mouse at 1 mg/kg, iv; assay type: ADME, organism-based; details: in vivo
Summary of the method: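 Mouse iv PK: 1 mg/kg in 80% PEG 400/20% water. Terminal half-life reported in hours.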

Cytochrome P450 2D6 = Cytochrome P450 2D6 (Homo sapiens, UniProt P10635); experiment: Inhibition of CYP2D6 (unknown origin); assay type: ADME
Summary of the method: (§1)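 Inhibition of CYP1A2, 2C9, 2C19, 2D6 and 3A4, read out as IC50. The highest concentration tested was 40 μM.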

[2] = Cmax in dog at 10 mg/kg, po; assay type: ADME, organism-based, Canis lupus familiaris; parameters: dose 10 mg/kg, route oral; details: in vivo
Summary of the method: (§2)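 Oral PK: single dose of 10 mg/kg as a solution in ethanol/TPGS/PEG 300 (5:5:90) given to mouse, dog and monkey. Cmax (μM), AUC (μM × h) and bioavailability F (%) were derived, with F taken against the iv arm.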

[3] = Metabolic stability in rabbit liver microsomes assessed as half life; assay type: ADME, Oryctolagus cuniculus, Microsome
Summary of the method: (§3)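 Liver microsomes from human, rat, mouse, dog, cynomolgus monkey and rabbit were incubated with compound. Stability is reported as half-life (T1/2, min). Values are means of at least three separate experiments.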

[4] = AUC in cynomolgus monkey at 10 mg/kg, po; assay type: ADME, organism-based, Macaca fascicularis; details: in vivo; summary of the method: as §2
[5] = Drug metabolism in C57BL/6 mouse assessed as N-dealkylation of compound by measuring primary amide metabolite formation in mouse plasma by deuterium kinetic isotope effect; assay type: ADME
Summary of the method: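 Circulating primary amide metabolite, formed by N-dealkylation of the deuteromethyl amide, was measured in the mouse, dog and monkey PK studies (10 mg/kg po; iv arms). The lower limit of detection was about 2 nM.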

[6] = Protein binding in mouse assessed as unbound fraction; assay type: ADME
[7] = Oral bioavailability in cynomolgus monkey at 10 mg/kg; assay type: ADME, organism-based, Macaca fascicularis; details: in vivo; summary of the method: as §2
[8] = Metabolic stability in mouse liver microsomes assessed as compound remaining incubated for 10 mins; assay type: ADME, Microsome; details: read-out: Stability
Summary of the method: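 Mouse liver microsomal stability, reported as percent of parent remaining after a 10 min incubation. Values are means of at least three experiments unless otherwise noted.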

[9] = Metabolic stability in mouse liver microsomes assessed as half life; assay type: ADME, Microsome; summary of the method: as §3
Mus musculus [10] = experiment: Antiinflammatory activity in CD40-induced colitis model of SCID mouse assessed as inhibition of histological scores in intestine at 50 mg/kg, po administered twice daily relative to control; assay type: functional
Summary of the method: (§4)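 Colitis induced by anti-CD40 in SCID mice. Compound was given orally at 50 mg/kg twice daily. Read-outs were peak weight loss (IL-12 driven) and histological scores.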

[11] = Permeability coefficient, Kp across basolateral to apical side in human Caco2 cells; assay type: ADME, cell-based; details: Caco-2, read-out: permeability
Summary of the method: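 Caco-2 monolayer permeability measured in both directions, apical-to-basal and basal-to-apical, reported as Pc in nm/s. An efflux ratio was calculated from the two directions.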

[12] = Oral bioavailability in C57BL/6 mouse at 10 mg/kg; assay type: ADME, organism-based; details: in vivo; summary of the method: as §2
[13] = Volume of distribution at steady state in C57BL/6 mouse at 1 mg/kg, iv; assay type: ADME, organism-based; details: in vivo, read-out: Vdss
Summary of the method: (§5)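 Single intravenous dose in 80% PEG 400/20% water. V_ss was taken from the iv plasma PK profile.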

[14] = Oral bioavailability in dog at 10 mg/kg; assay type: ADME, organism-based, Canis lupus familiaris; details: in vivo; summary of the method: as §2
Cytochrome P450 2C19 = Cytochrome P450 2C19 (Homo sapiens, UniProt P33261); experiment: Inhibition of CYP2C19 (unknown origin); assay type: ADME; summary of the method: as §1
Mus musculus [15] = experiment: Antiinflammatory activity in CD40-induced colitis model of SCID mouse assessed as inhibition of IL-2 driven body weight loss at 50 mg/kg, po administered twice daily relative to control; assay type: functional; details: in the assay text read “IL-12 driven” for “IL-2 driven”; summary of the method: as §4
[16] = Clearance in dog at 2 mg/kg, iv; assay type: ADME, organism-based, Canis lupus familiaris; details: in vivo
Summary of the method: (§6)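 Dog and monkey iv PK: 2 mg/kg given by iv administration. Clearance (mL min⁻¹ kg⁻¹), Vss, T1/2 (h) and MRT (h) were derived.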

[17] = Half life in cynomolgus monkey at 2 mg/kg, iv; assay type: ADME, organism-based, Macaca fascicularis; details: in vivo; summary of the method: as §6
[18] = MRT in cynomolgus monkey at 2 mg/kg, iv; assay type: ADME, organism-based, Macaca fascicularis; details: in vivo; summary of the method: as §6
[19] = MRT in C57BL/6 mouse at 1 mg/kg, iv; assay type: ADME, organism-based; details: in vivo
Summary of the method: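 Mouse iv PK: 1 mg/kg given in 80% PEG 400/20% water. Clearance (mL min⁻¹ kg⁻¹) and MRT (h) were derived.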

[20] = Metabolic stability in cynomolgus monkey liver microsomes assessed as half life; assay type: ADME, Macaca fascicularis, Microsome; summary of the method: as §3
[21] = Cmax in C57BL/6 mouse at 10 mg/kg, po; assay type: ADME, organism-based; parameters: dose 10 mg/kg, route oral; details: in vivo; summary of the method: as §2
Cytochrome P450 2C9 = Cytochrome P450 2C9 (Homo sapiens, UniProt P11712); experiment: Inhibition of CYP2C9 (unknown origin); assay type: ADME; summary of the method: as §1
[22] = Volume of distribution at steady state in cynomolgus monkey at 2 mg/kg, iv; assay type: ADME, organism-based, Macaca fascicularis; details: in vivo, read-out: Vdss; summary of the method: as §5
[23] = Metabolic stability in dog liver microsomes assessed as half life; assay type: ADME, Canis lupus familiaris, Microsome; summary of the method: as §3
hERG (KCNH2) = hERG (KCNH2) (Homo sapiens, UniProt Q12809); experiment: Inhibition of human ERG at 10 uM by patch-clamp assay relative to control
Summary of the method: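 hERG potassium channel patch clamp assay, read as percent inhibition at 10 μM (n = 7).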

[24] = Half life in dog at 2 mg/kg, iv; assay type: ADME, organism-based, Canis lupus familiaris; details: in vivo; summary of the method: as §6
[25] = Time during which drug concentration exceed invitro IC50 for TYK2 in mouse whole blood assessed as decrease in IFNalpha-induced STAT1 phosphorylation in C57BL/6 mouse at 30 mg/kg, po via gavage bid for 9 days with first dose given prior to first IL23 challenge and twice a day thereafter; assay type: ADME, organism-based; details: in vivo, 216 h
Summary of the method: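 Drug levels were measured in the animals of the IL-23 acanthosis study, dosed orally twice daily. The duration was the time, in hours, that levels stayed at or above the in vitro mouse whole blood IC50 for IFNα-induced pSTAT1.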

[26] = AUC in dog at 10 mg/kg, po; assay type: ADME, organism-based, Canis lupus familiaris; details: in vivo; summary of the method: as §2
[27] = Volume of distribution at steady state in dog at 2 mg/kg, iv; assay type: ADME, organism-based, Canis lupus familiaris; details: in vivo, read-out: Vdss; summary of the method: as §5

Chain of Cytochrome P450 2D6 (P10635 whole entry): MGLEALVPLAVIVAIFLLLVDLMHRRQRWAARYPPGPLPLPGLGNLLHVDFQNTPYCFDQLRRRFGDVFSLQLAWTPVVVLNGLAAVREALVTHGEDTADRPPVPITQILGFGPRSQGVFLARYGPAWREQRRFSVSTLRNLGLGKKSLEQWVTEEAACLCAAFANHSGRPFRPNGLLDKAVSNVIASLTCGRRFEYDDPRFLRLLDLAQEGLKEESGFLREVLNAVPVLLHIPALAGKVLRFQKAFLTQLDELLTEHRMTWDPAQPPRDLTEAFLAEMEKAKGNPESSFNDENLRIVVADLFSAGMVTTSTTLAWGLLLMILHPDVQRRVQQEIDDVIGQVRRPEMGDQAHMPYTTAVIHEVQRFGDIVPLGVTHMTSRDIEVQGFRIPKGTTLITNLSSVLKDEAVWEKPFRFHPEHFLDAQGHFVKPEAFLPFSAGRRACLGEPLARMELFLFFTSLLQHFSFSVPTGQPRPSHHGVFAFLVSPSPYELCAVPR
Chain of Cytochrome P450 2C9 (P11712 whole entry): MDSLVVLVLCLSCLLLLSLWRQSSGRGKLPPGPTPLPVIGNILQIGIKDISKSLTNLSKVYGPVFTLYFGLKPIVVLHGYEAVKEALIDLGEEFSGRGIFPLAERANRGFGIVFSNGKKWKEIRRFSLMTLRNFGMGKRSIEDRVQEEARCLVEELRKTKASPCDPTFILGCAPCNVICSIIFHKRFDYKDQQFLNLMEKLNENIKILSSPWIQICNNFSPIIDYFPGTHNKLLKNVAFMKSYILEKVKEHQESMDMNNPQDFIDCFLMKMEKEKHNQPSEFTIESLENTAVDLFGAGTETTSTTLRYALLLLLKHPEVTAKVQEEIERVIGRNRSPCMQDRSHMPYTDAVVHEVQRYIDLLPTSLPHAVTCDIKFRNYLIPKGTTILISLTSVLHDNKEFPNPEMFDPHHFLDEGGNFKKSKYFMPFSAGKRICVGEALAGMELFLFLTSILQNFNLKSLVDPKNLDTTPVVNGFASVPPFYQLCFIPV
Chain of Cytochrome P450 2C19 (P33261 whole entry): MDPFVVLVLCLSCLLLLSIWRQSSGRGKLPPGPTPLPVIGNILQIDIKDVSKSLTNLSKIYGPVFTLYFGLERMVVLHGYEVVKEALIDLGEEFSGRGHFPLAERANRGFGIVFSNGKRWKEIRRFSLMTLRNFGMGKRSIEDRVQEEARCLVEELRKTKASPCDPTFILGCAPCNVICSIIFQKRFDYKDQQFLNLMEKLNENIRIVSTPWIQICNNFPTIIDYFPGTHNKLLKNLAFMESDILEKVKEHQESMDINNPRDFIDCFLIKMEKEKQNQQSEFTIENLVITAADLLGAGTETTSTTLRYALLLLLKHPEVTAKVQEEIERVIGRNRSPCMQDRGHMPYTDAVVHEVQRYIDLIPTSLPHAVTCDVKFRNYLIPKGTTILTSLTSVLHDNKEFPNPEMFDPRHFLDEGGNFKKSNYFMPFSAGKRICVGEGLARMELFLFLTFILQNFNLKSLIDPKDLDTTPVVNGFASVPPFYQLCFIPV
Chain of hERG (KCNH2) (Q12809 whole entry): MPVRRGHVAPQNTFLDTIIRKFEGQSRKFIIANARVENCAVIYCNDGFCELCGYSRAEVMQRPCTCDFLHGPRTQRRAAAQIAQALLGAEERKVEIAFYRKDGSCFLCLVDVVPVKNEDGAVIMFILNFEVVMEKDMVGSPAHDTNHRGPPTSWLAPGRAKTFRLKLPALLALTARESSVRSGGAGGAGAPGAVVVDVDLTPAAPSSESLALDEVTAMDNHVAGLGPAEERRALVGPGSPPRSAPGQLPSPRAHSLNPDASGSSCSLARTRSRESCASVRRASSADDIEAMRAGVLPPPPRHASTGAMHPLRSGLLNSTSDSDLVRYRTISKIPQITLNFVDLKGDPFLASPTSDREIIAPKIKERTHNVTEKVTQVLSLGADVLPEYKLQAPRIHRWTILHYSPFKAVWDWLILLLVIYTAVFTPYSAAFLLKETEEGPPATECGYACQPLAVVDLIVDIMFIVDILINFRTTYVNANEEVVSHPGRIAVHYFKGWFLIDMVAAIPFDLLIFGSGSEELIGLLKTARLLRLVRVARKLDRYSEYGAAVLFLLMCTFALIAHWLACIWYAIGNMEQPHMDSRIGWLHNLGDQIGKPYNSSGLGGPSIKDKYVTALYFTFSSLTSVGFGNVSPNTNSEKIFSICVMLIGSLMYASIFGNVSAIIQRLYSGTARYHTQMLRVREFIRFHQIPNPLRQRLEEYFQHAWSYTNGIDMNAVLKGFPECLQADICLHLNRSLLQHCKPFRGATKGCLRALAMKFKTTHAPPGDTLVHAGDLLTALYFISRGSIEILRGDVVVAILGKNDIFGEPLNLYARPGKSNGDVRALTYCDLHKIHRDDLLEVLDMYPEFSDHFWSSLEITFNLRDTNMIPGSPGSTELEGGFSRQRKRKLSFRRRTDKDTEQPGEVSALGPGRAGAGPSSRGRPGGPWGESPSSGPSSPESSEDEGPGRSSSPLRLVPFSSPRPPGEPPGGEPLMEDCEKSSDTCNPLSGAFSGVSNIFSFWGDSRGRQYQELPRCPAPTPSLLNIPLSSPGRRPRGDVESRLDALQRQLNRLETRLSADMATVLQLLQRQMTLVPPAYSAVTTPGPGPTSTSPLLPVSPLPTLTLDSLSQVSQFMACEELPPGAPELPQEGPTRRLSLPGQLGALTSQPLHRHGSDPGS
Chain of Cytochrome P450 3A4 (P08684 whole entry): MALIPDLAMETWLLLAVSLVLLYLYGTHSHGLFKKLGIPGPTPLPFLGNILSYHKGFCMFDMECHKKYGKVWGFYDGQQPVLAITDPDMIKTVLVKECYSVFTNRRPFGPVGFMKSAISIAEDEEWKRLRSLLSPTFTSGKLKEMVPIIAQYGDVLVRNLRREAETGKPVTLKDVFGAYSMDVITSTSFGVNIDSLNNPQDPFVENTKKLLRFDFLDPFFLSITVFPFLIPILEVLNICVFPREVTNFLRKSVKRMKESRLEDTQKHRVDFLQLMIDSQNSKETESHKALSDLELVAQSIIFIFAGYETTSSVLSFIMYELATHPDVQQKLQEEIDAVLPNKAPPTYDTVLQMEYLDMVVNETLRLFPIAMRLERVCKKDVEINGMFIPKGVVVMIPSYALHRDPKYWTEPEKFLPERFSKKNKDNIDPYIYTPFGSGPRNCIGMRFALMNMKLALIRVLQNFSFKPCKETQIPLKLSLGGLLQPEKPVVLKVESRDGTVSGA

Structure (SMILES): [2H]C([2H])([2H])NC(=O)c1nnc(NC(=O)C2CC2)cc1Nc1cccc(-c2ncn(C)n2)c1OC [DEUCRAVACITINIB]
- EC50 (Cytochrome P450 3A4): > 40 µM
- half-life [1]: 4.2 h
- IC50 (Cytochrome P450 2D6): > 40 µM
- Cmax [2]: 6.9 µM
- half-life [3]: > 2 h
- AUC [4]: 75.7 µM·h
- Drug metabolism [5]: < 2 nM
- fraction unbound [6]: 0.15
- bioavailability [7]: 87%
- remaining at 10 min [8]: 89%
- half-life [9]: > 2 h
- inhibition in vivo at 50 mg/kg (Mus musculus [10]): 70%
- Papp B→A [11]: 740 nm/s
- bioavailability [12]: 122%
- Vd [13]: 2.9 L/kg
- bioavailability [14]: 128%
- IC50 (Cytochrome P450 2C19): > 40 µM
- inhibition in vivo at 50 mg/kg (Mus musculus [15]): 99%
- clearance [16]: 0.408 L/h/kg
- half-life [17]: 5.3 h
- MRT [18]: 7 h
- MRT [19]: 3.6 h
- half-life [20]: > 2 h
- Cmax [21]: 7.5 µM
- IC50 (Cytochrome P450 2C9): > 40 µM
- Vd [22]: 2 L/kg
- half-life [23]: > 2 h
- inhibition at 10 µM (hERG (KCNH2)): 26%
- half-life [24]: 4.6 h
- T>IC50 [25]: 24 h
- AUC [26]: 73.6 µM·h
- Vd [27]: 2.3 L/kg
